This note sets out measurements from PubChem BioAssay.

Molecules are shown by their SMILES. The source made the active and inactive calls.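 The calls were made as follows, unless noted: active = mean duplicate potentiation above the buffer control mean plus 5 SD of buffer wells; inactive = the rest.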

Assay [1] can be described thus: thallium flux activation in parental CHO cells, counter-screen for KCNQ1 potentiator project (AID 493006;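 active = duplicate-averaged activation above buffer control mean plus 5 SD of those controls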;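 as to activation: fluorescence ratio of max minus min over baseline after K+ and Tl+ depolarization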). To be noted: parental CHO-K1 cells, FluxOR thallium flux, at 10 µM; hits give high values. In a few lines:
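Material: parental CHO-K1 cells, FluxOR dye-loaded; Also added: Potassium/thallium depolarization pulse; Schedule: overnight 37 °C plating, 90 min dye, 20 min dark compound; Signal: kinetic FluxOR fluorescence, 10 s baseline, 110 s after stimulus.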
Background: The purpose of a counterscreen is to sort out artefacts and off-target activity.

Assay [2] addresses Potassium voltage-gated channel subfamily KQT member 1 (Homo sapiens) (UniProt P51787). The assay is described as follows: KCNQ1 potassium channel potentiators, confirmation, FluxOR thallium flux, CHO cells, duplicates (AID 493007;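 active = potentiation averaged over duplicate wells exceeding buffer-only control mean by more than 3 SD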;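 as to outcome: cells depolarized by a potassium plus thallium sulfate stimulus after compound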). As to conditions: KCNQ1 cell line, FluxOR thallium flux fluorescence, at 10 µM; hits give high values, % of reference activator effect, buffer zero. In a few lines:
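System: KCNQ1-expressing CHO cell line; technique: kinetic thallium influx fluorescence with FluxOR dye, 10 s baseline, 110 s post-stimulus; timing: dye 90 min then compound 20 min, both at room temperature; controls: buffer-only wells as 0% and R-L3 activator as 100%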

The target of assay [3] is Potassium voltage-gated channel subfamily KQT member 2 (Rattus norvegicus) (UniProt O88943). In words: rat KCNQ2 channel potentiation, selectivity assay for KCNQ1 potentiator project, KCNQ2-CHO-K1 cells (AID 493009).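 Also: assay conditions were tuned for KCNQ1 rather than KCNQ2 modulators; signal is max minus min fluorescence divided by baseline after thallium stimulus.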 As to conditions: FluxOR thallium flux fluorescence, at 10 µM; hits give high values, scaled: buffer 0, activator control 100.
Assay [4] deals with Potassium voltage-gated channel subfamily KQT member 1 (Homo sapiens) (UniProt P51787). The assay is described as follows: KCNQ1 channel current potentiators, confirmation, orthogonal assay for KCNQ1 potentiator project, IonWorks patch clamp, KCNQ1-CHO cells (AID 493184;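 active = current rise at least 3 SD above the untreated control mean in each of two repeat wells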;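 as to current potentiation: percent change of the same well's current before compound addition so 0% = no change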). To be noted: automated patch clamp current, at 10 µM; hits give high values. Put shortly:
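Test system: KCNQ1-expressing CHO cells. Medium: pH 7.4 external bath. Probe or stimulus: voltage step from -90 mV holding to +40 mV, 2,000 ms. Compound: 10 µM final, single point. Detection: automated perforated-patch electrophysiology. Read-out: percent current increase versus pre-compound level. Repeats: two replicates.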

Chain of Potassium voltage-gated channel subfamily KQT member 2 (Rattus norvegicus) (O88943 whole entry, looked up): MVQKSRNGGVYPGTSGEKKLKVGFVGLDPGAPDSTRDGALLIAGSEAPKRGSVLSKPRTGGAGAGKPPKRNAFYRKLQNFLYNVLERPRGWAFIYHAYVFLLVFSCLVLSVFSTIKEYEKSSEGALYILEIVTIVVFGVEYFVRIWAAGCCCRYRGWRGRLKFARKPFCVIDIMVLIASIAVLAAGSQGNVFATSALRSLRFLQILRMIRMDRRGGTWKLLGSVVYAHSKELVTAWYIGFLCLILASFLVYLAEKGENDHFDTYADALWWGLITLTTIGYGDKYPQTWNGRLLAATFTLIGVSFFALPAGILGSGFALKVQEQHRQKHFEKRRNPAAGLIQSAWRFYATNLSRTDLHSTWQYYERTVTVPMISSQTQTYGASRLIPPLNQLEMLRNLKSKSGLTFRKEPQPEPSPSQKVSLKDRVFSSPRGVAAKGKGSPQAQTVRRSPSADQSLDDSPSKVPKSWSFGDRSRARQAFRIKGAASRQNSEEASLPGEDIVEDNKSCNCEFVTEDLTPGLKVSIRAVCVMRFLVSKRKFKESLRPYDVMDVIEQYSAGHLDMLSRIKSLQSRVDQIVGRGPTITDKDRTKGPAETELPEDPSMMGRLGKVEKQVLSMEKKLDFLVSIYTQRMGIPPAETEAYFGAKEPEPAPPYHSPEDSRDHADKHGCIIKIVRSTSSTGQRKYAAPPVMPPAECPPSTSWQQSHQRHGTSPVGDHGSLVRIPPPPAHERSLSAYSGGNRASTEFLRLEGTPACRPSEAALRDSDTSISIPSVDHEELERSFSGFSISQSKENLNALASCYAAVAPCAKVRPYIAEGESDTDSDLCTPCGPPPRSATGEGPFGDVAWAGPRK
Chain of Potassium voltage-gated channel subfamily KQT member 1 (Homo sapiens) (P51787 whole entry, looked up): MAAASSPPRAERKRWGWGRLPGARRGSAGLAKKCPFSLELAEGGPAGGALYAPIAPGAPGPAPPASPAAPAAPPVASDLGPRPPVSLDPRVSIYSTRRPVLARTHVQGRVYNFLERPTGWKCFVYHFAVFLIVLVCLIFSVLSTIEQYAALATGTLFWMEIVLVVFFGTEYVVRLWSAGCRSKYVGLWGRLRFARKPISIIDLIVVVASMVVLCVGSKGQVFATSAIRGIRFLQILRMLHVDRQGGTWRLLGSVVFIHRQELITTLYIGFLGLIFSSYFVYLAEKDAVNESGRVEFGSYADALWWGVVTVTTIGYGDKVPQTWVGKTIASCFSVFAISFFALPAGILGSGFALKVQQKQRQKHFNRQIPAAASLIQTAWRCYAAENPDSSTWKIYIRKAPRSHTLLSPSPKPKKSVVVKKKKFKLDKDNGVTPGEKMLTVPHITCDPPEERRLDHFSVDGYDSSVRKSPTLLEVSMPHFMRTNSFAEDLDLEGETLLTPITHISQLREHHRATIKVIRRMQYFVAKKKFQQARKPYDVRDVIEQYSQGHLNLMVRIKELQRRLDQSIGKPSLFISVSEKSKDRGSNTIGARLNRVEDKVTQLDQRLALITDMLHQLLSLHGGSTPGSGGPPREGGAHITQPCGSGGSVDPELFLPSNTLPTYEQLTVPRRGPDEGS

On to `O=C(OCc1cccc([N+](=O)[O-])c1)c1ccncc1`, for which the result in assay [1], in assay [2], in assay [3] and in assay [4] was inactive.
Regarding `COc1ccc(CCN2CC(C(=O)Nc3ccc4c(c3)OCO4)CC2=O)cc1OC` (stereo not given), the activation in assay [1] was 156% (active). Further, the potentiation in assay [2] is 21% (active); in assay [3], 158% (active). Also, in assay [4], the result was inactive.
On to `CCOC(=O)c1ccc(NC(=S)N2CCSC2c2ccc(Br)cc2)cc1` (stereo not given), for which the result in assay [1], in assay [2], in assay [3] and in assay [4] was inactive.
Regarding `CCOc1ccc(C(C#N)N2CCOCC2)cc1OC` (stereo not given), the result in assay [1], in assay [2], in assay [3] and in assay [4] was inactive.
On to `CSc1nc(C)cc(OCC(=O)N/N=C/c2ccccc2O)n1`, for which the result in assay [1], in assay [2], in assay [3] and in assay [4] was inactive.
For the molecule `O=C(NC(=S)Nc1nc(-c2ccccc2)cs1)c1ccco1`, the outcome in assay [1], in assay [3] and in assay [4] was inactive. For the same molecule, the potentiation in assay [2] is 48.5% (active).
In the case of `Cc1cc(N2CCN(C)CC2)nc2ccc(NC(=S)NCCCN3CCc4ccccc4C3)cc12`, the result in assay [1], in assay [2], in assay [3] and in assay [4] was inactive.
For `OC(c1ccccc1)c1cccnc1` (stereo not given), in assay [1], the activation was 146% (active). Also, the potentiation in assay [2] is 22% (active); in assay [3], 155% (active). In assay [4], the outcome was inactive.
For the molecule `O=C(C1CCCCC1)N1CCCC(c2nc3c(nnn3Cc3ccccc3)c(=O)[nH]2)C1` (stereo not given), the outcome in assay [1], in assay [2], in assay [3] and in assay [4] was inactive.
Take `O=C(NC(=S)N1CCc2ccccc21)c1ccccc1`: the activation in assay [1] was 308% (active). For the same molecule, the potentiation in assay [2] is 162% (active); in assay [3], 366% (active). In addition, in assay [4], the result was inactive.
With `CCCCC/C=N\NC(=O)Cc1ccc([N+](=O)[O-])cc1`, the result in assay [1], in assay [2], in assay [3] and in assay [4] was inactive.
`CCCCN(CCCC)c1ccc(C(=O)c2ccccc2C(=O)O)c(O)c1`: the activation in assay [1] was 212% (active). The results for the potentiation in assay [2] and in assay [3] were 51.5% (active) and 182% (active), respectively. Further, the current potentiation in assay [4] was 15.1% (active).
As for `CCCCn1c(NS(=O)(=O)c2ccc(C)cc2)c(S(=O)(=O)c2ccccc2)c2nc3ccccc3nc21`, the outcome in assay [1], in assay [2], in assay [3] and in assay [4] was inactive.
Regarding `CCOc1ccc(S(=O)(=O)N2CCCC(C(=O)NCCN3CCOCC3)C2)cc1Cl` (stereo not given), the activation in assay [1] was 260% (active). In addition, the figures for the potentiation in assay [2] and in assay [3] were 108% (active) and 250% (active), respectively. Moreover, the outcome in assay [4] was inactive.
In the case of `Cc1[nH]n(-c2ccc(Cl)cc2)c(=O)c1/C=N/c1nnc(-c2ccccc2)s1`, in assay [1], the activation is 678% (active). The potentiation in assay [2] was 182% (active); in assay [3], 466% (active). The outcome in assay [4] was inactive.
Regarding `CC(=O)SCC(=O)N=c1sc2cc(F)ccc2n1C`, the outcome in assay [1], in assay [2], in assay [3] and in assay [4] was inactive.
As for `COc1ccc(-n2nc(C(=O)NCC(=O)N3CCC(C(N)=O)CC3)c3ccccc3c2=O)cc1`, the result in assay [1], in assay [2], in assay [3] and in assay [4] was inactive.
Take `C/C(=N\Nc1nc2ccccc2[nH]1)c1ccc(Cl)s1`: the outcome in assay [1], in assay [2] and in assay [4] was inactive. Besides, the potentiation in assay [3] is 156% (active).
Consider `O=C(NN=C1c2ccccc2-c2ccccc21)c1ccccc1Br`, for which the result in assay [1], in assay [3] and in assay [4] was inactive. For the same molecule, the potentiation in assay [2] was 37% (active).
On to `Cc1ccccc1NC(=S)NNC(=O)c1csc2c1CCC(C)C2` (stereo not given), for which, in assay [1], the activation was 174% (active). Besides, the potentiation in assay [2] was 30% (active); in assay [3] it was 200% (active). Moreover, the result in assay [4] was inactive.
For the molecule `COc1cccc(NC(=S)NCCN2CCOCC2)c1`, the activation in assay [1] is 156% (active). For the same molecule, the potentiation in assay [2] is 26% (active); in assay [3], 162% (active). Besides, the outcome in assay [4] was inactive.
As to `CCC1Oc2ccc(C)cc2N(CC(=O)N(Cc2ccc(C)o2)C2CC(C)(C)NC(C)(C)C2)C1=O` (stereo not given), the activation in assay [1] is 152% (active). In addition, the potentiation was 63.5% (active) in assay [2] and 166% (active) in assay [3]. The outcome in assay [4] was inactive.
As for `CCOC(=O)c1c(C)[nH]c(=S)c(C#N)c1-c1ccc(Cl)cc1`, in assay [1], the activation was 150% (active). The potentiation is 34.5% (active) in assay [2] and 170% (active) in assay [3]. For the same molecule, the result in assay [4] was inactive.
As for `CC1CCCC(NC(=S)NC(=O)c2ccccc2Br)C1C` (stereo not given), the outcome in assay [1], in assay [3] and in assay [4] was inactive. The potentiation in assay [2] is 29.5% (active).
For `CCOC(=O)c1ccc(N2C(=O)c3n[nH]c(C)c3C2c2ccccn2)cc1` (stereo not given), the result in assay [1], in assay [2], in assay [3] and in assay [4] was inactive.
As to `O=C(NC(=S)Nc1ccc(N2CCCCC2)cc1)c1cccs1`, the activation in assay [1] was 158% (active). The potentiation in assay [2] is 74.5% (active); in assay [3], 162% (active). Moreover, the outcome in assay [4] was inactive.
Regarding `Oc1c(Br)cc(Br)cc1C=Nc1cccnc1`, in assay [1], the activation was 146% (active). Besides, the potentiation in assay [2] is 48% (active). For the same molecule, the outcome in assay [3] and in assay [4] was inactive.
As for `CCCOc1ccccc1Cn1c(=O)oc2ccc(C)cc21`, the result in assay [1], in assay [2], in assay [3] and in assay [4] was inactive.
Take `N#CC1=C(Nc2ccccc2)SC=C(c2ccc(Br)cc2)N=C1N1CCOCC1`: the outcome in assay [1], in assay [2], in assay [3] and in assay [4] was inactive.
For the molecule `c1ccc(CCCNc2ncnc3nc[nH]c23)cc1`, the activation in assay [1] is 316% (active). Besides, the figures for the potentiation in assay [2] and in assay [3] were 78.5% (active) and 291% (active), respectively. The result in assay [4] was inactive.
